According to ChEMBL document CHEMBL4414651, “Discovery and Optimization of Salicylic Acid-Derived Sulfonamide Inhibitors of the WD Repeat-Containing Protein 5-MYC Protein-Protein Interaction” (J Med Chem, 2019):
The source made the active and inactive calls. The calls are words filed in the database; no cut-off is given here.

Key:
[1] = biological target: T1, WD repeat-containing protein 5 (Homo sapiens, UniProt P61964)
[2] = biological target: T1, WD repeat-containing protein 5; assay: Binding affinity to N-terminal FLAG-tagged human full-length WDR5 expressed in HEK293T cells harboring human C-terminal HA-tagged c-MYC assessed as disruption of WDR5-c-MYC protein-protein interaction at 50 uM by SDS-PAGE based immunoblot assay; assay type: cell-based
[3] = species on record: Homo sapiens; assay: Inhibition of human MLL1/WDR5/RBBP5/ASH2L/DPY30 complex assessed as reduction in histone methyl-transferase activity using H3-peptide as substrate
[4] = biological target: T1, WD repeat-containing protein 5; assay: Binding affinity to N-terminal FLAG-tagged human full-length WDR5 expressed in HEK293T cells harboring human C-terminal HA-tagged c-MYC assessed as disruption of WDR5-RBBP5 protein-protein interaction at 50 uM by SDS-PAGE based immunoblot assay; assay type: cell-based
How it was run: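 HEK293 cells expressing FLAG-WDR5 and c-MYC-HA were kept in DMEM with 10% FBS, hygromycin B 50 μg/mL and puromycin 100 ng/mL. Lysates in Tris pH 8.0/NaCl/EDTA/1% Triton buffer were treated with compound at 50 μM or 6.25–50 μM. α-FLAG magnetic M2 beads, 2 h at 4 °C, then SDS-PAGE and α-RBBP5 immunoblot. Quantified against vehicle; at least two independent repeats.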

[5] = Protein binding in plasma (unknown origin) assessed as unbound fraction; assay type: ADME, cell-free
[6] = Solubility of the compound; assay type: physicochemical
How it was run: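 Kinetic solubility, measured by an outside contract lab using a standard commercial assay format.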

[7] = Apparent permeability from apical to basolateral side in MDCK cells; assay type: ADME, cell-based, Canis lupus familiaris; settings: dog
[8] = biological target: T1, WD repeat-containing protein 5; assay: Binding affinity to N-terminal FLAG-tagged human full-length WDR5 […] assessed as change in melting temperature at 10 uM by differential scanning fluorimetry
How it was run: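 Thermal shift (differential scanning fluorimetry) on WDR5, with compounds at 10 μM. Samples were run in triplicate, and ΔTm is the average melting-temperature shift read by fluorescence.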

SMILES	Kd [1] [nM]	further results
O=C(O)c1cc(C2CC2)cc(NS(=O)(=O)c2cc(Br)cc(Cl)c2O)c1O	207	
CS(=O)(=O)c1cc(Cl)cc(NS(=O)(=O)c2cc(Br)cc(Cl)c2O)c1O	123	Activity [2]: Active; inhibition [3]: Active
CS(=O)(=O)c1cc(S(F)(F)(F)(F)F)cc(NS(=O)(=O)c2cc(Br)ccc2O)c1O	167	
O=C(O)c1cc(NS(=O)(=O)c2cc(Br)ccc2O)cc(OC(F)(F)F)c1	194	
COc1ccc(Br)cc1S(=O)(=O)Nc1ccc(Cl)cc1O	27700	
CNC(=O)c1cc(C2(C#N)CCC2)cc(NS(=O)(=O)c2cc(Br)ccc2O)c1O	566	Activity [4]: Active; Fu [5]: < 0.0006%; Activity [2]: Active; solubility [6]: > 100 µM; Papp [7]: 45.2 ×10⁻⁶ cm/s; inhibition [3]: Active
COc1ccc(Br)cc1S(=O)(=O)Nc1cc(Cl)cc(C(=O)O)c1O	431	
CNC(=O)c1cc(NS(=O)(=O)c2cc(Br)cc(Cl)c2O)cc(C2(C#N)CCC2)c1	128	
O=C(O)c1cc(Cl)cc(NS(=O)(=O)c2cc(Br)cc(Cl)c2O)c1O	163	ΔTm [8]: 4.05 °C
CS(=O)(=O)c1cc(S(F)(F)(F)(F)F)cc(NS(=O)(=O)c2cc(Br)cc(Cl)c2O)c1O	45	Fu [5]: < 0.0003%; solubility [6]: > 100 µM; Papp [7]: 18.6 ×10⁻⁶ cm/s
O=S(=O)(Nc1cc(C2CC2)ccc1O)c1cc(Br)ccc1O	818	
CS(=O)(=O)c1cc(Cl)cc(NS(=O)(=O)c2cc(Br)ccc2O)c1O	1070	inhibition [3]: Active
CS(=O)(=O)c1cc(C2(C#N)CCC2)cc(NS(=O)(=O)c2cc(Br)ccc2O)c1O	349	
N#CC1(c2ccc(O)c(NS(=O)(=O)c3cc(Br)ccc3O)c2)CCCCC1	229	
CNC(=O)c1cc(C2(C#N)CCC2)cc(NS(=O)(=O)c2cc(Br)ccc2OC)c1O	906	Activity [2]: Active
COc1ccc(Br)cc1S(=O)(=O)Nc1ccccc1O	> 40000	
COc1ccc(Br)cc1S(=O)(=O)Nc1cc(Cl)cc(S(C)(=O)=O)c1O	304	Activity [2]: Active
O=C(O)c1cc(Cl)cc(NS(=O)(=O)c2cc(Br)ccc2O)c1	2880	
CNC(=O)c1cc(NS(=O)(=O)c2cc(Br)ccc2O)cc(C2(C#N)CCC2)c1	1080	
CS(=O)(=O)c1cc(NS(=O)(=O)c2cc(Br)ccc2O)cc(S(F)(F)(F)(F)F)c1	511	Fu [5]: 0.002%; solubility [6]: > 100 µM; Papp [7]: 16.1 ×10⁻⁶ cm/s

SMILES	Kd [1] [nM]	further results
CS(=O)(=O)c1cc(Cl)cc(NS(=O)(=O)c2cc(Br)cc(Cl)c2O)c1	220	Fu [5]: 0.0007%; solubility [6]: > 100 µM; Papp [7]: 3.89 ×10⁻⁶ cm/s
O=C(O)c1cc(S(F)(F)(F)(F)F)cc(NS(=O)(=O)c2cc(Br)cc(Cl)c2O)c1O	31	ΔTm [8]: 8.42 °C
CS(=O)(=O)c1cc(NS(=O)(=O)c2cc(Br)cc(Cl)c2O)cc(C2(C#N)CCC2)c1	215	
COc1ccc(I)cc1S(=O)(=O)Nc1cc(Cl)ccc1O	8390	
N#CC1(c2ccc(O)c(NS(=O)(=O)c3cc(Br)ccc3O)c2)CCC1	289	Fu [5]: < 0.0005%; solubility [6]: > 100 µM; Papp [7]: 27.8 ×10⁻⁶ cm/s; ΔTm [8]: 2.63 °C; inhibition [3]: Active
O=C(O)c1cc(NS(=O)(=O)c2cc(Br)ccc2O)cc(S(F)(F)(F)(F)F)c1	64	
CS(=O)(=O)c1cc(NS(=O)(=O)c2cc(Br)cc(Cl)c2O)cc(S(F)(F)(F)(F)F)c1	93	Activity [2]: Active
O=S(=O)(Nc1cc(OC(F)(F)F)ccc1O)c1cc(Br)ccc1O	549	
CNC(=O)c1cc(S(F)(F)(F)(F)F)cc(NS(=O)(=O)c2cc(Br)ccc2O)c1O	204	
COc1ccccc1S(=O)(=O)Nc1cc(Cl)ccc1O	> 40000	
O=S(=O)(Nc1cc(Cl)ccc1O)c1cc(Br)ccc1O	1250	Fu [5]: < 0.0026%; solubility [6]: > 100 µM; Papp [7]: 36.4 ×10⁻⁶ cm/s
N#CC1(c2cc(NS(=O)(=O)c3ccc(Br)cc3O)c(O)c(C(=O)O)c2)CCC1		ΔTm [8]: 0.42 °C
O=S(=O)(Nc1cc(C2(C(F)(F)F)CC2)ccc1O)c1cc(Br)ccc1O	547	
CNC(=O)c1c(O)c(NS(=O)(=O)c2cc(Br)cc(Cl)c2O)cc(C2CC2)c1F	238	Activity [4]: Active; Activity [2]: Active; inhibition [3]: Active
CS(=O)(=O)c1cc(Cl)cc(NS(=O)(=O)c2cc(Br)cc3cccnc23)c1O	385	Activity [2]: Active
CNC(=O)c1cc(C2(C#N)CCCCC2)cc(NS(=O)(=O)c2cc(Br)cc(Cl)c2O)c1O	362	Activity [4]: Active; Activity [2]: Active
COc1ccc(Br)cc1S(=O)(=O)Nc1cc(C(C)(C)C)ccc1O	3780	
O=C(O)c1cc(S(F)(F)(F)(F)F)cc(NS(=O)(=O)c2cc(Br)cc3cccnc23)c1O	47	
CS(=O)(=O)c1cc(C2(C#N)CCC2)cc(NS(=O)(=O)c2cc(Br)cc3cccnc23)c1O	272	
CNC(=O)c1cc(NS(=O)(=O)c2cc(Br)ccc2O)cc(S(F)(F)(F)(F)F)c1	848	

SMILES	Kd [1] [nM]	further results
O=S(=O)(Nc1cc(Cl)ccc1O)c1cccc(Br)c1	36100	
COc1ccc(Cl)cc1S(=O)(=O)Nc1cc(Cl)ccc1O	8410	
O=C(O)c1c(O)c(NS(=O)(=O)c2cc(Br)cc(Cl)c2O)cc(C2CC2)c1F	50	Activity [4]: Active; Activity [2]: Active; inhibition [3]: Active
O=C(O)c1c(O)c(NS(=O)(=O)c2cc(Br)ccc2O)cc(C2CC2)c1F	122	Fu [5]: < 0.0008%; solubility [6]: > 100 µM; Papp [7]: 0.61 ×10⁻⁶ cm/s; inhibition [3]: Active
N#CC1(c2cc(NS(=O)(=O)c3cc(Br)cc4cccnc34)c(O)c(C(=O)O)c2)CCC1	104	
O=S(=O)(Nc1cc(S(F)(F)(F)(F)F)ccc1O)c1cc(Br)ccc1O	110	solubility [6]: > 100 µM; Papp [7]: 14.7 ×10⁻⁶ cm/s; inhibition [3]: Active
CNC(=O)c1cc(Cl)cc(NS(=O)(=O)c2cc(Br)cc(Cl)c2O)c1O	298	
CCOc1ccc(S(=O)(=O)Nc2ccccc2C(=O)O)c(C)c1C	> 125000	
N#CC1(c2ccc(O)c(NS(=O)(=O)c3cc(Br)ccc3O)c2)CCCC1	614	
CCOc1cc(S(=O)(=O)Nc2ccccc2C(=O)O)ccc1F	71000	
CNC(=O)c1cc(S(F)(F)(F)(F)F)cc(NS(=O)(=O)c2cc(Br)cc3cccnc23)c1O	122	
O=C(O)c1cc(Cl)cc(NS(=O)(=O)c2cc(Br)ccc2O)c1O	223	ΔTm [8]: 4.05 °C
CS(=O)(=O)c1cc(Cl)cc(NS(=O)(=O)c2cc(Br)ccc2O)c1	1880	Fu [5]: 0.004%; solubility [6]: > 100 µM; Papp [7]: 4.79 ×10⁻⁶ cm/s
COc1ccc(Br)cc1S(=O)(=O)Nc1cc(Cl)ccc1O		inhibition [3]: Active
COc1ccc(Br)cc1S(=O)(=O)Nc1cc(-c2ccccc2)ccc1O	37000	
CNC(=O)c1cc(C2(C#N)CCC2)cc(NS(=O)(=O)c2cc(Br)cc3cccnc23)c1O	825	Activity [2]: Active
CS(=O)(=O)c1cc(C2(C#N)CCC2)cc(NS(=O)(=O)c2cc(Br)cc(Cl)c2O)c1O	110	
N#CC1(c2cc(NS(=O)(=O)c3cc(Br)ccc3O)c(O)c(C(=O)O)c2)CCCCC1	195	
CNC(=O)c1cc(S(F)(F)(F)(F)F)cc(NS(=O)(=O)c2cc(Br)cc(Cl)c2O)c1O	190	Activity [2]: Active
O=C(O)c1cc(OC(F)(F)F)cc(NS(=O)(=O)c2cc(Br)ccc2O)c1O	137	
